# Experimental data published in ChEMBL document CHEMBL4334471, “Discovery of 1,8-disubstituted-[1,2,3]triazolo[4,5-c]quinoline derivatives as a new class of Hippo signaling pathway inhibitors” (Bioorg Med Chem Lett, 2019).
# Calls of active or inactive are those of the source. No cut-off for these calls is given here.
# System: A549
# Experiment: Inhibition of hippo signalling protein in human A549 cells cotransfected with CTGF promoter-driven firefly luciferase and CMV promoter-driven renilla luciferase gene assessed as increase in CTGF expression at 10 uM incubated for 24 hrs by dual-luciferase gene assay relative to control
row,Compound,fold change (FC)
1,C[C@@H](c1ccccc1)n1nnc2cnc3ccc(-c4ccc(N5CCOCC5)nc4)cc3c21,1.06
2,COc1cccc([C@H](C)n2nnc3cnc4ccc(-c5cnc6[nH]ccc6c5)cc4c32)c1,3.13
3,C[C@H](c1cccc(F)c1)n1nnc2cnc3ccc(-c4cnc5[nH]ccc5c4)cc3c21,2.1
4,COc1ccc(-c2ccc3ncc4nnn([C@@H](C)c5ccccc5)c4c3c2)cn1,0.996
5,C[C@@H](c1ccccc1)n1nnc2cnc3ccc(-c4ccnc5[nH]ccc45)cc3c21,0.549
6,C[C@@H](c1ccccc1)n1nnc2cnc3ccc(-c4ccc(N)cc4)cc3c21,2.24
7,C[C@@H](c1ccc(F)cc1)n1nnc2cnc3ccc(-c4cnc5[nH]ccc5c4)cc3c21,6.51
8,C[C@@H](c1ccccc1)n1nnc2cnc3ccc(-c4ccc(N(C)C)nc4)cc3c21,1.19
9,C[C@@H](c1ccccc1)n1nnc2cnc3ccc(-c4ccc(N)c(Cl)c4)cc3c21,1.73
10,COc1cccc([C@@H](C)n2nnc3cnc4ccc(-c5cnc6[nH]ccc6c5)cc4c32)c1,2.22
11,C[C@@H](c1ccccc1)n1nnc2cnc3ccc(-c4ccc(Cl)nc4)cc3c21,1.24
12,Cn1nnc2cnc3ccc(-c4cnc5[nH]ccc5c4)cc3c21,0.55
13,CN1C(=O)c2sccc2N(C)c2nc(Nc3ccc(S(N)(=O)=O)cc3)ncc21,4.92
14,C[C@@H](c1cccc(F)c1)n1nnc2cnc3ccc(-c4cnc5[nH]ccc5c4)cc3c21,4.91
15,C[C@@H](c1ccccc1)n1nnc2cnc3ccc(-c4ccc5[nH]ccc5c4)cc3c21,4.6
16,C[C@@H](c1ccccc1)n1nnc2cnc3ccc(-c4ccc(C#N)nc4)cc3c21,1.94
17,CC[C@H](c1ccccc1)n1nnc2cnc3ccc(-c4cnc5[nH]ccc5c4)cc3c21,3.72
18,Fc1ccc(-n2nnc3cnc4ccc(-c5cnc6[nH]ccc6c5)cc4c32)cc1,3.44
19,CC(C)n1nnc2cnc3ccc(-c4cnc5[nH]ccc5c4)cc3c21,3.38
20,C[C@@H](c1ccccc1)n1nnc2cnc3ccc(-c4ccnc(N)c4)cc3c21,2.01
21,C[C@@H](c1ccccc1)n1nnc2cnc3ccc(-c4cnc(N)nc4)cc3c21,3.49
22,C[C@@H](c1ccccc1)n1nnc2cnc3ccc(-c4c[nH]c5ncccc45)cc3c21,1.11
23,C[C@H](c1ccc(F)cc1)n1nnc2cnc3ccc(-c4cnc5[nH]ccc5c4)cc3c21,4.92
24,C[C@@H](c1ccccc1)n1nnc2cnc3ccc(-c4ccccc4)cc3c21,1.43
25,Fc1ccc(Cn2nnc3cnc4ccc(-c5cnc6[nH]ccc6c5)cc4c32)cc1,3.87
26,CC[C@@H](c1ccccc1)n1nnc2cnc3ccc(-c4cnc5[nH]ccc5c4)cc3c21,8.06
27,C[C@H](c1ccccc1)n1nnc2cnc3ccc(-c4cnc5[nH]ccc5c4)cc3c21,8.1
28,C[C@@H](c1ccccc1)n1nnc2cnc3ccc(-c4ccc(N)nc4)cc3c21,9.09

# System: A549
# Experiment: Inhibition of hippo signalling protein in human A549 cells cotransfected with CTGF promoter-driven firefly luciferase and CMV promoter-driven renilla luciferase gene incubated for 24 hrs by dual-luciferase gene assay
# Type: cell-based
# How it was run: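 Dual-luciferase reporter read-out in A549-CTGF cells after 24 h culture with compound. Firefly luciferase is expressed relative to DMSO-treated cells, set as 1. Screening used 10 µM. Values are mean ± SEM of three independent experiments.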
row,Compound,inhibition
1,CN1C(=O)c2sccc2N(C)c2nc(Nc3ccc(S(N)(=O)=O)cc3)ncc21,Dose-dependent effect

# System: A549
# Experiment: Inhibition of hippo signalling protein in human A549 cells assessed as increase in CTGF mRNA expression level at 10 uM incubated for 24 hrs by qRT-PCR analysis
# Type: cell-based
# How it was run: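 A549-CTGF cells were exposed to compound or 0.1% DMSO for 24 h before total RNA extraction. Endogenous CTGF mRNA was quantified by real-time PCR. Data were mean ± SEM (n=4) and compared by Student's t-test.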
row,Compound,inhibition
1,CN1C(=O)c2sccc2N(C)c2nc(Nc3ccc(S(N)(=O)=O)cc3)ncc21,Active

# Molecular target: Transcriptional coactivator YAP1 (Homo sapiens) (UniProt P46937)
# Experiment: Induction of YAP nuclear translocation in human A549 cells at 10 uM incubated for 8 hrs by immunofluorescence based confocal microscopy
# Type: cell-based
# How it was run: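 A549-CTGF reporter cells were treated for 8 h at 10 µM, with 0.1% DMSO as vehicle control. Cells were then fixed, permeabilized and probed with anti-YAP antibody. DAPI stained the nuclei, and YAP localization was imaged by immunofluorescence.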
# Chain of Transcriptional coactivator YAP1 (Homo sapiens) (P46937 whole entry): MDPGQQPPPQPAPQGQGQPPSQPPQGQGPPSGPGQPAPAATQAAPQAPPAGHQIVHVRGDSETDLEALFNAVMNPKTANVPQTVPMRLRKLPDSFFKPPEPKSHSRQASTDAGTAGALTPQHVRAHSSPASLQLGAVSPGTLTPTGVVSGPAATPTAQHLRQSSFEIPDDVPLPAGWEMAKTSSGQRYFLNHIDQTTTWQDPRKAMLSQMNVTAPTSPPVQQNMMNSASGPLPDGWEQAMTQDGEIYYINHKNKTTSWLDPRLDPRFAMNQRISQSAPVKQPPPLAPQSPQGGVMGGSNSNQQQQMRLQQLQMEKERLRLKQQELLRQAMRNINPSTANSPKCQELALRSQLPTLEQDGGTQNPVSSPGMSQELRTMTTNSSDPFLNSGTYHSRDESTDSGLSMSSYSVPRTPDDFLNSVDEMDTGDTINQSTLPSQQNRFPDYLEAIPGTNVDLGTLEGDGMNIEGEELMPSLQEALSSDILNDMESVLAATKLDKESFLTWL
row,Activity,Compound
1,Active,CN1C(=O)c2sccc2N(C)c2nc(Nc3ccc(S(N)(=O)=O)cc3)ncc21
